Screening results from PubChem.
Arrestin-AP2 inh – human beta-arrestin and AP2 interaction inhibition; 340,000 tested, 0.31% active; FITC-arrestin peptide / GST-AP2 beads, flow cytometry; AP2 beta2 appendage carries R879A mutation; inhibition, % at 10 µM; AID 504490;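 active = inhibition above a set limit, near 3 SD of compounds lacking own fluorescence, cut at about 54% in these data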
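System: GST-AP2 R879A bound to glutathione beads, E. coli-expressed. Also added: 50 nM FITC-arrestin peptide. Schedule: compound with beads 12 min RT, then probe 1 h RT. Signal: bead flow cytometry, FITC channel. Read-out basis: percent response.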
Lipid droplet – modulators of hepatic lipid droplet formation; AML12 mouse hepatocytes, oleate lipid droplets, BODIPY imaging; inhibition, % at 6.5 µM; 240,000 tested, 0.4% active;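 active = lipid droplet intensity inhibited by at least 50%, with more than 500 cells counted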
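Technique: fluorescence imaging, 20x objective, two fields per well / Assay system: AML12 hepatocytes (mouse) / Measure: % inhibition of lipid droplet signal / Doses: 6.5 µM single-point dosing / Incubation: overnight exposure / Reagent: 100 µM oleic acid challenge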
NTR1 agonist – NTR1 (human) agonism. AID 493036. P30989. NTR1-U2OS beta-arrestin-GFP spot imaging, agonist mode. 330,000 tested, 0.17% active. activation, % at 20 µM;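 active = activation at or above 40% of the spot to cytoplasm intensity ratio, with at least 20 cells analyzed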
Target sequence (P30989 whole entry, looked up): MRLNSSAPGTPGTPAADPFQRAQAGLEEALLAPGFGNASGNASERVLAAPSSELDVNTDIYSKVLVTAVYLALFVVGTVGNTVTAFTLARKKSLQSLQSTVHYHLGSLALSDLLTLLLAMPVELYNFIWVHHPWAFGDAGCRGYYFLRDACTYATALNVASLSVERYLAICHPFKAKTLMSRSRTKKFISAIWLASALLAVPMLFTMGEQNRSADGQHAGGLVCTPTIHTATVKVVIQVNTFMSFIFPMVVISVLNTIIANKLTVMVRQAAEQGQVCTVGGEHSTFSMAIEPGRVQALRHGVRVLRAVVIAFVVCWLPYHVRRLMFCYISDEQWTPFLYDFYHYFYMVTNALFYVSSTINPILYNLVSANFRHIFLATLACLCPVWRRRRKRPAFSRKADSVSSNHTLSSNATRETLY
B2AR ag – human beta-2 adrenergic receptor agonism by FAP. P07550. Am2.2-beta2AR cells, FAP receptor internalization, flow cytometry. response, % (no concentration beside the values). 340,000 tested, 0.43% active. AID 504454;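 active = response above a set limit, near 3 SD of response in nonfluorescent compounds, cut at about 42% in these data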
Target sequence (P07550 whole entry, looked up): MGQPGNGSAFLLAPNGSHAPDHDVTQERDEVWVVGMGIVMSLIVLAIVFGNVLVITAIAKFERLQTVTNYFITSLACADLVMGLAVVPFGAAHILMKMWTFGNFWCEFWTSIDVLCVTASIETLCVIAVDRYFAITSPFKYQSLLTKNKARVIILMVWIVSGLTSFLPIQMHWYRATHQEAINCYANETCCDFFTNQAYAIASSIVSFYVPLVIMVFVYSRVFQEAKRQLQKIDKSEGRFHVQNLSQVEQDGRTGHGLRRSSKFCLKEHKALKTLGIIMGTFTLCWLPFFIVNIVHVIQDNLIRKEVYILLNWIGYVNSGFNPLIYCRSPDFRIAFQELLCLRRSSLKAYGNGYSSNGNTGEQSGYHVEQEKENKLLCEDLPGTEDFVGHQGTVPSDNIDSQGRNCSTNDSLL
H9c2 TAG inh – reduces triacylglycerol accumulation in H9c2 cells; Nile Red lipid (TAG) fluorescence; cells loaded with 200 µM oleic acid; inhibition, % at 12.5 µM; 230,000 tested, 0.66% active;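 active = pattern-corrected inhibition of lipid staining of at least 50% with the nuclear-stain viability signal not falling by more than 50%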
GRK2 inh – blocks RNA aptamer binding to human GRK2. inhibition of aptamer binding, % at 10 µM. AID 488847. bead flow cytometry, FAM-aptamer displacement from GRK2. P25098. 330,000 tested, 0.59% active;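 active = inhibition of aptamer binding above 40%, roughly 3 SD of noise, on plates passing a quality check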;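 also: median bead fluorescence of bound FAM aptamer so fluorescent compounds give negative values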
GRK2 inh confirm – human GRK2 inhibition confirmation, cherry pick 1 | shares compounds with GRK2 inh | AID 504451 | aptamer displacement, % at 10 µM | 2,000 tested, 4% active | bead-bound GRK2, FAM-aptamer displacement, flow cytometry;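 active = aptamer displacement above 40%, near three times the noise of non-fluorescent compounds, on plates passing quality checks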;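 also: negative values mostly reflect intrinsic compound fluorescence rather than true enhancement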
Aptamer quench 1 – fluorescent aptamer quenching in GRK2 counter-screen dose response. shares compounds with GRK2 inh. Fluorescent RNA aptamer beads, flow cytometry; stronger effect = higher value. fluorescence change (kMESF span), kMESF (no concentration beside the values). 110 tested, under 10 active. AID 504521;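 active = compounds whose bead fluorescence drops by more than 37 kMESF across the dose range, marking them as dye quenchers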
FAM quench CP1 – aptamer fluorescence quenching in GRK2 counter-screen. shares compounds with GRK2 inh. Carboxyfluorescein RNA aptamer on beads, flow cytometry quenching; stronger effect = lower value. fluorescence response (% of DMSO), % at 10 µM. 2,000 tested, under 10 active;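 active = compounds that quench the bead-bound fluorescent RNA probe, cutting fluorescence to under half of the solvent control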;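 also: counterscreen run without GRK2 so only probe quenching by compound is measured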
GRK2 CP2 – human GRK2 inhibition confirmation, cherry pick 2; shares compounds with GRK2 inh; bead-bound GRK2, FAM-aptamer displacement, flow cytometry; inhibition of aptamer binding, % at 10 µM; 360 tested, under 10 active; AID 504782;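 active = inhibition of aptamer binding above 40%, about triple the noise seen with nonglowing compounds, on plates passing quality control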;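 also: negative values mostly come from compounds that fluoresce themselves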
Aptamer quench3 – counter-screen for GRK2 aptamer inhibitors: fluorescent aptamer quenchers; change in fluorescence (kMESF span), kMESF (test concentration not listed); 25 tested, under 10 active; Streptavidin beads, FAM-RNA aptamer fluorescence quenching, flow cytometry; shares compounds with GRK2 inh; AID 504819;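 active = compounds quenching the bead-bound labeled aptamer, with fluorescence dropping by more than 37 kMESF over the dose range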
FAM quench SP – quenches fluorescent RNA aptamer, GRK2 hit artifact. shares compounds with GRK2 inh. carboxyfluorescein RNA aptamer beads, flow cytometry quenching; stronger effect = lower value. fluorescence response vs DMSO, % at 10 µM. 360 tested, under 10 active. AID 588494;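 active = response vs DMSO under 50%, meaning signal dropped by over half, treated as fluorescence quencher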;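 also: labelled aptamer on streptavidin beads without GRK2 as a quench counter-screen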
FAM quench DR – counter-screen for GRK2 aptamer binding inhibitors: aptamer fluorescence quenching; shares compounds with GRK2 inh; Bead-bound FAM RNA aptamer fluorescence quenching, flow cytometry; stronger effect = lower value; fluorescence ratio to DMSO, % at 11.1 µM; 35 tested, under 10 active; AID 588496;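 active = compounds that dim the fluorescent label, raw bead signal shifting by over 33 units between lowest and highest dose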
Large screens that a line does not name were inactive (follow-up assays come after a bar, where shown). Sampled rows, rich in hits. Any-hit rate of the full collection: about 2%.

COCC#Cc1cnc2c(c1)C(=O)N([C@H](C)CO)C[C@H](C)[C@@H](CN(C)S(=O)(=O)c1ccccc1)O2	none (no result: Arrestin-AP2 inh, Lipid droplet, NTR1 agonist, B2AR ag, GRK2 inh)
Cc1nc(C(=O)NCc2ccccc2)sc1C1(C)CC(c2ccccc2)=NO1 (configuration not stated)	none | GRK2 inh confirm inactive | FAM quench CP1 inactive
CCn1cc(/C=N\NC(=O)c2c[nH]c3ccccc23)c(C)n1	none (no result: H9c2 TAG inh)
CCOC(=O)C1CCCN(c2c(NCCc3ccc(Cl)cc3)c(=O)c2=O)C1 (configuration not stated)	none
CCNc1nc(NCC)n2c(SCC(=O)Nc3ccc(C)c(C)c3)nnc2n1	GRK2 inh 78.0 (no result: Lipid droplet) | GRK2 inh confirm 56.6 | Aptamer quench 1 inactive | FAM quench CP1 inactive
CCC1CCCCN1Cc1nc2c(c(=O)n(C)c(=O)n2C)n1CC(C)C (configuration not stated)	none | GRK2 inh confirm inactive | FAM quench CP1 inactive
COc1ccc(NC(=O)c2ccc(NC(=O)CN3CCC(C(N)=O)CC3)cc2)cc1	none (no result: Lipid droplet)
CCC1CCCCN1Cc1nc2c(c(=O)n(C)c(=O)n2C)n1CCC(C)C (configuration not stated)	none | GRK2 inh confirm inactive | FAM quench CP1 inactive
Cc1ccc(NC2c3ncccc3C(=O)N2Cc2ccc(F)cc2)cc1 (configuration not stated)	GRK2 inh 76.0 (no result: Lipid droplet, H9c2 TAG inh) | GRK2 inh confirm inactive | FAM quench CP1 inactive
COc1cccc(NC(=O)C2(C)CCN2Cc2ccc(SC)cc2)c1 (configuration not stated)	none (no result: Arrestin-AP2 inh, Lipid droplet, NTR1 agonist, B2AR ag, GRK2 inh)
O=C(Nc1ccc(-c2csc(Nc3ccccc3)n2)cc1)c1ccccc1	none (no result: Lipid droplet)
Cn1c2c(c(=O)n(C)c1=O)C(c1ccccc1Cl)CC(=O)N2 (configuration not stated)	none (no result: Lipid droplet)
COc1cccc(-c2nc(N3CCC(C)CC3)c3ccccc3n2)c1O	GRK2 inh 91.0 (no result: Lipid droplet) | GRK2 inh confirm inactive | FAM quench CP1 inactive
Cc1ccccc1OCCC(=O)Nc1ccc(N2CCOCC2)cc1N1CCOCC1	none (no result: Lipid droplet)
O=C1[C@@H]2Cc3c([nH]c4ccccc34)C(c3cccc(Br)c3)N2C(=O)CN1C1CCN(Cc2ccccc2)CC1 (some centres not stated)	none (no result: H9c2 TAG inh) | GRK2 inh confirm inactive | FAM quench CP1 inactive
COc1cc(-c2ccc3c(=O)c4ccccc4sc3c2)cc(OC)c1OC	GRK2 inh 100.0 (no result: Lipid droplet) | GRK2 CP2 inactive | FAM quench SP inactive
COC(=O)[C@H](Cc1ccccc1)NC(=O)C1(OC(C)=O)CC(OC(C)=O)C(OC(C)=O)C(OC(C)=O)C1 (some centres not stated)	GRK2 inh 63 (no result: H9c2 TAG inh) | GRK2 inh confirm inactive | FAM quench CP1 inactive
CCOC(=O)C1=C(C)N(CCCC(=O)O)C(=O)NC1c1ccc(Br)cc1 (configuration not stated)	none (no result: Arrestin-AP2 inh, Lipid droplet, B2AR ag, H9c2 TAG inh)
O=C(Nc1nnc(COc2ccccc2F)s1)Nc1ccccc1F	none
O=C(CCS(=O)(=O)c1ccc(Br)cc1)NCc1cccs1	GRK2 inh 94.0 | GRK2 inh confirm 57.5 | Aptamer quench 1 inactive | FAM quench CP1 inactive | Aptamer quench3 inactive | FAM quench DR inactive
Cc1cccc(C)c1NC(=O)CN1C(=O)CCSc2ccc(S(=O)(=O)N3CCCC3)cc21	GRK2 inh 42.0 (no result: H9c2 TAG inh) | GRK2 inh confirm inactive | FAM quench CP1 inactive
CC1(C)Cc2c(sc(NC(=O)COc3cccc4ccccc34)c2C#N)C(C)(C)N1	GRK2 inh 63 | GRK2 inh confirm inactive | FAM quench CP1 inactive
CCOc1ccc(OCCCC(=O)N(C)CC(=O)Nc2ccccc2Br)cc1	GRK2 inh 46 (no result: Lipid droplet) | GRK2 inh confirm inactive | FAM quench CP1 inactive
COc1ccc(S(=O)(=O)N2CCCCC2)cc1NC(=O)CCNC(=O)c1ccc(Cl)cc1	GRK2 inh 47.0 (no result: Lipid droplet) | GRK2 inh confirm inactive | FAM quench CP1 inactive | GRK2 CP2 inactive | FAM quench SP inactive
O=C(O)C1CC(c2ccccc2)=NO1 (configuration not stated)	none (no result: H9c2 TAG inh) | GRK2 CP2 inactive | FAM quench SP inactive
Cc1ccc(Nc2c([N+](=O)[O-])cc(C(=O)N3CC(=O)Nc4ccccc43)cc2[N+](=O)[O-])c(C)c1	GRK2 inh 100 (no result: Lipid droplet, H9c2 TAG inh) | GRK2 inh confirm inactive | FAM quench CP1 inactive
CCCCN(CC)CCCNC(=O)c1cn(C)c2ccc(S(=O)(=O)N(C)C3CCCCC3)cc2c1=O	none (no result: H9c2 TAG inh)
CC1(C)N=C(SCC(=O)Nc2ccc(Cl)cc2)C(c2ccc(Cl)cc2)=N1	none | GRK2 inh confirm inactive | FAM quench CP1 inactive
CCCCCCn1c(CN2CCCCC2CC)nc2c1c(=O)n(C)c(=O)n2C (configuration not stated)	none | GRK2 inh confirm inactive | FAM quench CP1 inactive
CCCC(=O)N1CCCC1(C)C(=O)Nc1ccc(-n2cccc2)cc1 (configuration not stated)	none (no result: Arrestin-AP2 inh, Lipid droplet, NTR1 agonist, B2AR ag, GRK2 inh)
COc1ccc(CNC(=O)c2ccc(S(=O)(=O)N3CC(C)CC(C)C3)cc2)cc1OC (configuration not stated)	none (no result: Lipid droplet, NTR1 agonist, GRK2 inh)
COc1ccc(CN(C)C(C)C(=O)Nc2ccc(S(=O)(=O)N3CCCCC3)cc2)cc1F (configuration not stated)	GRK2 inh 72 (no result: Lipid droplet) | GRK2 inh confirm inactive | FAM quench CP1 inactive
CCOc1ccc(NC(=O)C2CC(=O)OC2c2ccccc2)cc1 (configuration not stated)	GRK2 inh 82.0 | GRK2 inh confirm inactive | FAM quench CP1 inactive
CC(C)Cn1c(CN(C)Cc2ccccc2)nc2c1c(=O)n(C)c(=O)n2C	GRK2 inh 76 | GRK2 inh confirm inactive | FAM quench CP1 inactive
Cc1ccc(Cn2c(-n3nc(C)cc3C)nc3c2c(=O)[nH]c(=O)n3C)cc1	none (no result: Lipid droplet, H9c2 TAG inh)
O=C(CCS(=O)(=O)c1ccc(Br)cc1)NCc1ccco1	GRK2 inh 63.0 (no result: H9c2 TAG inh) | GRK2 inh confirm inactive | Aptamer quench 1 inactive | FAM quench CP1 inactive | Aptamer quench3 inactive
COc1ccc(-c2cc(C(=O)NCc3ccc(Cl)cc3)no2)cc1OC	none (no result: H9c2 TAG inh) | GRK2 inh confirm inactive | FAM quench CP1 inactive
CCCN(CCC)CCCNC(=O)c1ccc(CS(=O)(=O)c2c(Cl)cccc2Cl)o1	GRK2 inh 48 (no result: H9c2 TAG inh) | GRK2 CP2 inactive | FAM quench SP inactive
O=C(COc1ccc(Br)cc1)N1CCc2ccccc2C1	none
